Results: ChEMBL document CHEMBL1141070, “Synthesis and biological activity of flurbiprofen analogues as selective inhibitors of beta-amyloid(1)(-)(42) secretion” (J Med Chem, 2005)

Experiments:
[1] = molecular target: T1, Amyloid-beta precursor protein (Homo sapiens, UniProt P05067); assay: Inhibitory concentration against beta-amyloid-42 (Abeta42) secretion was evaluated in human neuroglioma cells (H4-APP695NL); format: functional, cell-based
Method in brief: (§1)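 H4-APP695NL human neuroglioma cells (APP695 Swedish K595N/M596L) seeded at 2 × 10^5/well and grown 24 h to confluence. Increasing compound concentrations added overnight; DMSO 1% as vehicle. Supernatant Aβ42 or Aβ40 measured by electrochemiluminescence immunoassay: biotinylated 4G8 plus C-terminus-specific rabbit antibodies, captured on streptavidin beads.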
Target sequence in this assay (P05067 18-770 limits assumed): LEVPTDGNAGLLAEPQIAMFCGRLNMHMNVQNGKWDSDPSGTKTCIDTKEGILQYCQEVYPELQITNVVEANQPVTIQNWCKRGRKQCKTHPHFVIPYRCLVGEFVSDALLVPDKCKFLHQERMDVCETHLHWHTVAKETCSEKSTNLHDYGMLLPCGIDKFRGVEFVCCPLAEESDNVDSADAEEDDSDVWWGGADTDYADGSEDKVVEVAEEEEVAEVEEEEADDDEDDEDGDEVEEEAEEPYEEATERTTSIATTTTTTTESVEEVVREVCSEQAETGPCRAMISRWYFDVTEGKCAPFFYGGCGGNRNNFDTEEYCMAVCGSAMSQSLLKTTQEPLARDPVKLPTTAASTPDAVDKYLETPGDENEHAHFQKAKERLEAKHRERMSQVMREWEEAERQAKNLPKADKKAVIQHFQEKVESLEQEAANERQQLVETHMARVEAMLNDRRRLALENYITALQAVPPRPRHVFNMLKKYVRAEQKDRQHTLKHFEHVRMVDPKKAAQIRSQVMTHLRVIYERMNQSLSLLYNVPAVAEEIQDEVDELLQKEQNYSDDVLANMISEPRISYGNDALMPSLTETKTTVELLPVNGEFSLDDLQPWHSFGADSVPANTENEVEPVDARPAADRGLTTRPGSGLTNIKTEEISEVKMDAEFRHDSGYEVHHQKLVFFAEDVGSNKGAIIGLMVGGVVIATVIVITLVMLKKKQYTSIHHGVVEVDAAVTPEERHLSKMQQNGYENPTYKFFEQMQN

[2] = molecular target: T2, Prostaglandin G/H synthase 1 (Rattus norvegicus) (UniProt Q63921); assay: Percent inhibition against cyclooxygenase-1 at 100 uM in rat blood
T2 sequence (whole entry): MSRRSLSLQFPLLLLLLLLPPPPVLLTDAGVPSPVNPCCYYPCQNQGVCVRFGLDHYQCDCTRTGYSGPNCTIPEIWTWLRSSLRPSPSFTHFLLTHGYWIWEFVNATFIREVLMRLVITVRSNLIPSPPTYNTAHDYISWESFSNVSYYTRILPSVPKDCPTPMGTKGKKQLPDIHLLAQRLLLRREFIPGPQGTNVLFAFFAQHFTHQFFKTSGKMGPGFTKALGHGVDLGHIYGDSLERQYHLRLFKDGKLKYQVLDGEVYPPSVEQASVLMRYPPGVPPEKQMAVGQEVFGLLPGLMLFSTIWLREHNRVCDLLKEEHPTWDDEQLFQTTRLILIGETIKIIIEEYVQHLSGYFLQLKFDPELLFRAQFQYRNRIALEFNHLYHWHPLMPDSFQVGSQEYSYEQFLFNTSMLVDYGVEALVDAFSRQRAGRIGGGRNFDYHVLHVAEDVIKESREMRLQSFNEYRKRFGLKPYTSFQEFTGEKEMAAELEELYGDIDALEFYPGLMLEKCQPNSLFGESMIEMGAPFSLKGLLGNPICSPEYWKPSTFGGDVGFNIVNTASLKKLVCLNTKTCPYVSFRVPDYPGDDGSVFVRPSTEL
Method in brief: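 Fresh rat whole blood preincubated 1 h at 37 °C with compound (100 μM) or DMSO (0.3% final). Stimulated 30 min with A23187 calcium ionophore; plasma thromboxane B2 measured by radioimmunoassay.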

[3] = molecular target: T3, Cytochrome P450 2C19 (Homo sapiens, UniProt P33261); assay: Compound dissolved in DMSO was tested for interaction with baculovirus-insect cells expressing human cytochrome P450 at 100 uM; format: ADME
Method in brief: (§2)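 Microsomes from baculovirus-insect cells expressing human CYP1A2, 2C9, 2C19, 2D6 or 3A4. Compound serially diluted with an NADPH-regenerating mix (16.3 μM NADP+, 0.83 mM glucose-6-phosphate, 0.83 mM MgCl2, 0.4 U/mL G6PDH). Pre-warmed 10 min at 37 °C, then isoform-specific substrate added in 0.35 M potassium phosphate pH 7.4. Fluorometric read-out; IC50 by nonlinear regression.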

[4] = system: Caco-2; assay: Permeability in the Caco-2 cell; high absorption; format: ADME, cell-based; details: human
Method in brief: (§3)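 Caco-2 monolayers on polycarbonate Transwell inserts, 2 h at 37 °C. Apical and basolateral solutions analysed by LC-MS/MS (SRM). Papp = Cb·Vb/(C0·A·t).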

[5] = molecular target: T1, Amyloid-beta precursor protein; details: at 100 µM
Target sequence in this assay (P05067 whole entry): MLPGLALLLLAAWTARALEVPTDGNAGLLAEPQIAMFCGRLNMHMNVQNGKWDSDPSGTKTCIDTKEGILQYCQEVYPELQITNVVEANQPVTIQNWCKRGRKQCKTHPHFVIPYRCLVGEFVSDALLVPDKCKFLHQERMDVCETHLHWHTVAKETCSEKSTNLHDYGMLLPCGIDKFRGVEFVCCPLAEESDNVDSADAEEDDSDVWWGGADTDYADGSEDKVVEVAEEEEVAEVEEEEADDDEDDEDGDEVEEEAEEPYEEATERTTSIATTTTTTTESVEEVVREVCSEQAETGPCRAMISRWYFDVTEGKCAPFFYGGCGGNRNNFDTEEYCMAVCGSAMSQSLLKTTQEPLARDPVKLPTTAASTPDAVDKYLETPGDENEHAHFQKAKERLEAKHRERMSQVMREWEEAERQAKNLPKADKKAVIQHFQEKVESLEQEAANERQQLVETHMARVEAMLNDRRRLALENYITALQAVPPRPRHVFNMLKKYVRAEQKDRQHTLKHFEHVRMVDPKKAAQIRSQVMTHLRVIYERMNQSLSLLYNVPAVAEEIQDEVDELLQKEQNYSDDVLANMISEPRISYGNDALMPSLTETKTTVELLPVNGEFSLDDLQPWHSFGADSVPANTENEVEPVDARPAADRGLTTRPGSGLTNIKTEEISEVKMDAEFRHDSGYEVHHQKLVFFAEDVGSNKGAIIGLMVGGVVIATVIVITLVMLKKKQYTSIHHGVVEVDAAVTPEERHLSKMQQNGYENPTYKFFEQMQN

[6] = In vivo steady state metabolic clearance of the compound; details: rat
[7] = Concentration ratio in cerebrospinal fluid and plasma; below lower limit of quantitation; details: rat
[8] = molecular target: T4, Cytochrome P450 2C9 (Homo sapiens, UniProt P11712); assay: Interaction with human cytochrome P450 isoform 2C9 expressed in baculovirus-insect cells; format: ADME; method in brief: as §2
[9] = molecular target: T5, Cytochrome P450 3A4 (Homo sapiens, UniProt P08684); assay: (§4) Interaction with human cytochrome P450 isoform 3A4 expressed in baculovirus-insect cells; format: ADME
Method in brief: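 Supersome microsomes from baculovirus-insect cells expressing human CYP1A2, 2C9, 2C19, 2D6 or 3A4 were used with isoform-specific fluorogenic substrates. Compounds were serially diluted with an NADP⁺/glucose-6-phosphate regenerating system in 0.35 M potassium phosphate, pH 7.4. Plates were prewarmed 10 min at 37 °C, reactions stopped with acetonitrile/Tris, and fluorescence read. IC50 was obtained by nonlinear regression.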

[10] = molecular target: T1, Amyloid-beta precursor protein; assay: Concentration required to inhibit A beta 40 peptide 100 um
Target sequence in this assay (P05067 whole entry): as above

[11] = Intestinal drug absorption was estimated in vitro using human colon adenocarcinoma (Caco-2) cell monolayers; Range is 10-50 nm/s; format: ADME; method in brief: as §3
[12] = molecular target: T1, Amyloid-beta precursor protein; assay: Concentration required to inhibit A beta 40 peptide; method in brief: as §1
Target sequence in this assay (P05067 whole entry): as above

[13] = molecular target: T6, CYP1A2 (Homo sapiens, UniProt P05177); assay: Interaction with human cytochrome P450 isoform 1A2 expressed in baculovirus-insect cells at 100 uM; format: ADME; method in brief: as §2
T6 sequence (P05177 whole entry): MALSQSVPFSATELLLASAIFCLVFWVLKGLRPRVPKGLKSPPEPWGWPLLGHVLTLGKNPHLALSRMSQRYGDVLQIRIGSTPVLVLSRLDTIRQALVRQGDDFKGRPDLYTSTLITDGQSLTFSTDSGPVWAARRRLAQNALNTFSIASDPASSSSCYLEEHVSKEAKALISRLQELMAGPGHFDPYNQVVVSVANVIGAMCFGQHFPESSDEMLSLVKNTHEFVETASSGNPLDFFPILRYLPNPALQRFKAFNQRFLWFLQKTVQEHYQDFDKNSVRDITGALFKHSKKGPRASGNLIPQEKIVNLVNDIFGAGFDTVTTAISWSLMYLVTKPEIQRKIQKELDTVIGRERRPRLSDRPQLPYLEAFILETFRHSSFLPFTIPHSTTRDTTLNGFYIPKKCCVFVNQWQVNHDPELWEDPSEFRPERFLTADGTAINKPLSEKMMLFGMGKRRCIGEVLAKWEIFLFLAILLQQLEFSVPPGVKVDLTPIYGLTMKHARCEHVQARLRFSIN

[14] = molecular target: CYP2D6 (Homo sapiens, UniProt P10635); assay: (§5) Interaction with human cytochrome P450 isoform 2D6 expressed in baculovirus-insect cells at 100 uM; format: ADME; method in brief: as §2
[15] = molecular target: Cytochrome P450 2D6 (Homo sapiens, UniProt P10635); assay: as §5; format: ADME; method in brief: as §2
[16] = molecular target: CYP2C19 (Homo sapiens, UniProt P33261); assay: Interaction with human cytochrome P450 isoform 2C19 expressed in baculovirus-insect cells at 100 uM; format: ADME; method in brief: as §2
[17] = Concentration ratio in cerebrospinal fluid and plasma; details: rat
[18] = molecular target: T3, Cytochrome P450 2C19; assay: Interaction with human cytochrome P450 isoform 2C19 expressed in baculovirus-insect cells; format: ADME; method in brief: as §2
[19] = Intestinal drug absorption was estimated in vitro using human colon adenocarcinoma (Caco-2) cell monolayers; format: ADME; method in brief: as §3
[20] = molecular target: T4, Cytochrome P450 2C9; assay: Interaction with human cytochrome P450 isoform 2C9 expressed in baculovirus-insect cells; Activation was observed due to interference in assay; format: ADME; method in brief: as §2
[21] = molecular target: T1, Amyloid-beta precursor protein; assay: Concentration required to inhibit A beta 40 peptide 100 uM
Target sequence in this assay (P05067 whole entry): as the sequence (P05067 whole entry) above

[22] = molecular target: T7, Cytochrome P450 1A2 (Homo sapiens, UniProt P05177); assay: Interaction with human cytochrome P450 isoform 1A2 expressed in baculovirus-insect cells; format: ADME; method in brief: as §2
T7 sequence (P05177 whole entry): T6 sequence (P05177 whole entry)

[23] = molecular target: T5, Cytochrome P450 3A4; assay: as §4; format: ADME; method in brief: as §2; remark: listed apart in the source
[24] = Concentration ratio in cerebrospinal fluid and plasma; LLOQ = lower limit of quantitation; details: rat

T5 sequence (P08684 whole entry, canonical isoform): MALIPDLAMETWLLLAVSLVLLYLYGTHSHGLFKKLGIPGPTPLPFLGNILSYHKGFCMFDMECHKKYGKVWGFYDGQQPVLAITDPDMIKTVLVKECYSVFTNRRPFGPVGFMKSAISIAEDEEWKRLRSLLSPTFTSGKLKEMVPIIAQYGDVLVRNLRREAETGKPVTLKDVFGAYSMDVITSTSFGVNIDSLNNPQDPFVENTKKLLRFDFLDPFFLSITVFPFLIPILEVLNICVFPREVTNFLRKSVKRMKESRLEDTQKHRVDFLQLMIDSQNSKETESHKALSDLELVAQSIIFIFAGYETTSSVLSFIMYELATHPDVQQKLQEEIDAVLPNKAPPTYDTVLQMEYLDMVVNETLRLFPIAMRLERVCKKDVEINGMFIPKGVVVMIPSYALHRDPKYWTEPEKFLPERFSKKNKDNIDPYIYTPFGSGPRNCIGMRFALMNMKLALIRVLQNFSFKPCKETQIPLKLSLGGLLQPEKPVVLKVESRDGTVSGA
T3 sequence (P33261 whole entry, canonical isoform): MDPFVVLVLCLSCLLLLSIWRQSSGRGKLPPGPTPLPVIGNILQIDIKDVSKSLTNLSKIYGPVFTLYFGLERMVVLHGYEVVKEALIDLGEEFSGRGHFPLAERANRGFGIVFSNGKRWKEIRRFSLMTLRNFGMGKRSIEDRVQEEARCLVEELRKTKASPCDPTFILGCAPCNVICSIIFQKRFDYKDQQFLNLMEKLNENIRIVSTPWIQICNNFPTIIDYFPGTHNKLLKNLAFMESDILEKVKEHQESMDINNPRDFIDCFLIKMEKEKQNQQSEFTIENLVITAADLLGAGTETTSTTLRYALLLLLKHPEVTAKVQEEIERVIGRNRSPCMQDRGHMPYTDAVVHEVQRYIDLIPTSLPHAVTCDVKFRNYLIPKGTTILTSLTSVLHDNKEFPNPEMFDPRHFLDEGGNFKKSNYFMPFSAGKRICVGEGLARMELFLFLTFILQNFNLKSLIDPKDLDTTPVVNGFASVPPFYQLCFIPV
T4 sequence (P11712 whole entry, canonical isoform): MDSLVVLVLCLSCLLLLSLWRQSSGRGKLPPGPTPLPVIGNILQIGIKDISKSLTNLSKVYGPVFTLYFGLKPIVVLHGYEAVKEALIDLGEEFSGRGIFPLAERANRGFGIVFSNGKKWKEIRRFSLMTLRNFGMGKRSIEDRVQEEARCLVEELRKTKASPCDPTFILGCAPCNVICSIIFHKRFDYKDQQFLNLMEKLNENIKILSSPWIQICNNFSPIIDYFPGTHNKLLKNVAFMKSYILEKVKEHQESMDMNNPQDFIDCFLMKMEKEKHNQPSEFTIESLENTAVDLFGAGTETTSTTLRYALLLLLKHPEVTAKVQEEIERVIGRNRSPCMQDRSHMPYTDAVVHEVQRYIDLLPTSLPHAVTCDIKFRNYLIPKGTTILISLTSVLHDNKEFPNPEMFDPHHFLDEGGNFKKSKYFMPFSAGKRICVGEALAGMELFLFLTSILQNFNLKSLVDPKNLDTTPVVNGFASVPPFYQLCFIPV
Sequence of CYP2C19 (P33261 whole entry, canonical isoform): as the sequence (P33261 whole entry, canonical isoform) above
Sequence of Cytochrome P450 2D6 (P10635 whole entry, canonical isoform): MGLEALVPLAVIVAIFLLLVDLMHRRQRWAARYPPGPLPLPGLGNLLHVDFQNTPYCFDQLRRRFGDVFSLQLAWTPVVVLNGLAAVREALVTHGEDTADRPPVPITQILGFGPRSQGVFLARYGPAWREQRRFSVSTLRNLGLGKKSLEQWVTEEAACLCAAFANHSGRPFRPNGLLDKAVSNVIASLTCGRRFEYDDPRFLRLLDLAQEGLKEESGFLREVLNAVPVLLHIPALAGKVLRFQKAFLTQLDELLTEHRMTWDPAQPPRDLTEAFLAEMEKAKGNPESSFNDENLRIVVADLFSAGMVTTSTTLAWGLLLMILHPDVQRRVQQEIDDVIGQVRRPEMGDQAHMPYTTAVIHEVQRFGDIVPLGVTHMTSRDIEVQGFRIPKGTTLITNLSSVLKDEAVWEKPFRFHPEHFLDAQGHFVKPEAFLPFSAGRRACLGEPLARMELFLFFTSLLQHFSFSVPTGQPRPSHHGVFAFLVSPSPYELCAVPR
Sequence of CYP2D6 (P10635 whole entry, canonical isoform): as above

IC50 [1] | inhibition [2] | inhibition [5] | Clearance [6] | IC50 [12] | Papp [19] | Structure (SMILES) | other results
129 µM | 40% | 60% | – | – | – | CC(C(=O)O)c1ccc(-c2ccc(C(F)(F)F)cc2)c(F)c1 (stereo not drawn) | Inhibition [3]: No interactions; Absoption [4]: High
– | – | 52% | 39 mL/h | – | – | O=C(O)C1(c2ccc(-c3ccc(C4CCOCC4)cc3)c(F)c2)CC1 | Ratio [7]: Below LLOQ
– | 12% | 77% | – | – | – | CC(C)(C(=O)O)c1ccc(-c2ccc(C3CCCCC3)cc2)c(F)c1 | IC50 [8]: 28 µM; IC50 [9]: 59 µM; inhibition [10]: 47%
21 µM | 18% | 79% | 174 mL/h | 46 µM | – | CC(C(=O)O)c1ccc(-c2ccc(C3CCCCC3)cc2)c(F)c1 (stereo not drawn) | Papp [11]: 5 ×10⁻⁶ cm/s; inhibition at 100 µM [13]: > 50%; inhibition at 100 µM [14]: > 50%; Inhibition [15]: > 50%; inhibition at 100 µM [16]: > 50%; Ratio [17]: 1.5%
33.6 µM | < 1% | 80% | 109 mL/h | 111 µM | > 5 ×10⁻⁶ cm/s | O=C(O)C1(c2ccc(-c3ccc(-c4ccc(O)cc4)c(F)c3)c(F)c2)CC1 | IC50 [9]: 58 µM; IC50 [18]: 74 µM; Ratio [7]: Below LLOQ
77 µM | 65% | 75% | – | 94 µM | > 5 ×10⁻⁶ cm/s | CC(C(=O)O)c1ccc(-c2cc(Cl)cc(Cl)c2)c(F)c1 (stereo not drawn) | Activation [20]: > 50%
41 µM | 20% | 76% | 148 mL/h | – | > 5 ×10⁻⁶ cm/s | CC(C(=O)O)c1ccc(-c2ccc(OC3CCCCC3)cc2)c(F)c1 (stereo not drawn) | inhibition [21]: 25%; Inhibition [22]: > 50%; Inhibition [23]: > 50%; Ratio [24]: Below LLOQ
